The source made the active and inactive calls. The rule behind the calls is not given here.
Assays:
Murine hepatitis virus [1] = assay: Antiviral activity against MHV-A59 infected in LR7 cells assessed as reduction in number of infected cells at 400 nM treated 2 hrs after post viral infection and measured after 6 hrs by DAPI staining based immunofluorescence analysis; assay type: functional, organism-based
Method in brief: (§1)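 MHV A59 infection of LR7 cells on coverslips at MOI 1. Compound (4 nM–40 µM, tenfold dilutions) was added 2 h p.i. and cells were fixed at 8 h p.i. with 4% paraformaldehyde. Cells were permeabilized with 0.2% Triton X-100 and stained with anti-nsp2/nsp3 antiserum, an Alexa-488 secondary and DAPI. nsp2/nsp3-positive cells were counted by confocal microscopy relative to the DMSO control. ≥3 independent experiments.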

Murine hepatitis virus [2] = assay: Antiviral activity against MHV-A59 infected in LR7 cells assessed as reduction in N protein production at 400 nM treated 2 hrs after post viral infection and measured after 6 hrs by Western blot analysis; assay type: functional, organism-based
Method in brief: (§2)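 LR7 cells (1×10^5/well) infected with MHV A59 at MOI 1 for 1 h, washed, then held in DMEM with 2% FBS. Compound (4 nM–40 µM, tenfold steps) was added at 2 h p.i. and cells were harvested at 8 h p.i. Western blot probed for MHV N protein, normalized to GAPDH and expressed relative to the 0.1% DMSO control. Mock and 400 nM bafilomycin A1 served as controls. ≥3 independent experiments.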

Murine hepatitis virus [3] = assay: Antiviral activity against MHV-A59 infected in LR7 cells assessed as reduction in N protein production at 40 uM treated 2 hrs after post viral infection and measured after 6 hrs by Western blot analysis relative to control; assay type: functional; design: scale not given: the % may be the effect or the level left; method in brief: as §2
Murine hepatitis virus [4] = assay: Antiviral activity against MHV-A59 infected in LR7 cells assessed as reduction in N protein production measured after 6 hrs by Western blot analysis relative to control; assay type: functional, organism-based; conditions: dose 0.004-40 µM; method in brief: as §2
[5] = Cytotoxicity against mouse LR7 cells assessed as maximum non-toxic concentration after 6 hrs by MTT assay; assay type: cell-based
Method in brief: (§3)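 Vero E6 or LR7 cells seeded at 1×10^4/well were grown 24 h in DMEM with 10% FBS at 37 °C and 5% CO2. Serial drug dilutions (0–500 µM) were added for 6 h (legend) or 8 h (methods). Viability was normalized to the 0.1% DMSO control.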

Murine hepatitis virus [6] = assay: Antiviral activity against MHV-A59 infected in LR7 cells assessed as reduction in number of infected cells at 40 uM treated 2 hrs after post viral infection and measured after 6 hrs by DAPI staining based immunofluorescence analysis relative to control; assay type: functional; design: scale not given: the % may be the effect or the level left; method in brief: as §1
[7] = Inhibition of SARS-CoV-2 3CL protease expressed in Escherichia coli BL21 DE3 using 2-aminobenzoyl-SVTLQSG-Tyr(NO2)-R as substrate preincubated with substrate for 15 mins followed by compound addition and measured after 1 hr by FRET assay; design: species or system Severe acute respiratory syndrome coronavirus 2
Murine hepatitis virus [8] = assay: Antiviral activity against MHV-A59 infected in LR7 cells assessed as reduction in N protein production at 4 nM treated 2 hrs post viral infection and measured after 6 hrs by Western blot analysis; assay type: functional; design: scale not given: the % may be the effect or the level left; method in brief: as §2
[9] = Cmax in human; assay type: ADME
Murine hepatitis virus [10] = assay: Antiviral activity against MHV-A59 infected in LR7 cells assessed as reduction in number of infected cells at 40 nM treated 2 hrs post viral infection and measured after 6 hrs by immunofluorescence analysis; assay type: functional; design: scale not given: the % may be the effect or the level left; method in brief: as §1
[11] = Cytotoxicity against African green monkey Vero E6 cells assessed as maximum non-toxic concentration after 6 hrs by MTT assay; assay type: cell-based; conditions: chlorocebus aethiops; method in brief: as §3
Murine hepatitis virus [12] = assay: Antiviral activity against MHV-A59 infected in Vero E6 cells assessed as reduction in viral gene expression at 10 uM treated 2 hrs post viral infection and measured after 6 hrs by RT-PCR analysis; assay type: functional; design: scale not given: the % may be the effect or the level left
Murine hepatitis virus [13] = assay: Antiviral activity against MHV-A59 infected in […] cells assessed as reduction in viral gene expression at 100 uM treated 2 hrs post viral infection and measured after 6 hrs by RT-PCR analysis; assay type: functional, organism-based
[14] = system: Severe acute respiratory syndrome coronavirus 2; assay: Inhibition of SARS-CoV-2 3CL protease expressed in Escherichia coli BL21 DE3 at 200 uM using 2-aminobenzoyl-SVTLQSG-Tyr(NO2)-R as substrate preincubated with substrate for 15 mins followed by compound addition and measured after 1 hr by FRET assay relative to control

Row | Structure (SMILES) | Activity (Murine hepatitis virus [1]) | Activity (Murine hepatitis virus [2]) | Activity (Murine hepatitis virus [3]) | Activity (Murine hepatitis virus [4]) | MNTC at 6 h [5] [µM] | Activity (Murine hepatitis virus [6]) | IC50 [7] [µM] | Activity (Murine hepatitis virus [8]) [%] | Cmax [9] [ng/mL] | Activity (Murine hepatitis virus [10]) [%] | MNTC at 6 h [11] [µM] | Activity (Murine hepatitis virus [12]) [%] | Activity (Murine hepatitis virus [13]) | inhibition [14] [%]
1 | CO/C1=C\C(C)=C\[C@@H](C)[C@@H](O)[C@@H](C)C/C(C)=C/C=C/[C@H](OC)[C@@H]([C@@H](C)[C@@H](O)[C@H](C)[C@@]2(O)C[C@@H](O)[C@H](C)[C@@H](C(C)C)O2)OC1=O | Active | Active |  |  |  |  |  |  |  |  |  |  |  | 
2 | CC(C)(C)NC(=O)N[C@H](C(=O)N1C[C@H]2[C@@H]([C@H]1C(=O)NC(CC1CCC1)C(=O)C(N)=O)C2(C)C)C(C)(C)C (some centres undefined) [BOCEPREVIR] |  |  | 90% | Dose-dependent effect | 72.5 | 75% | 1.59 | 40 | 1720 | 25 | 72.5 | 50 | Active | 
3 | CCC[C@H](NC(=O)[C@@H]1[C@H]2CCC[C@H]2CN1C(=O)[C@@H](NC(=O)[C@@H](NC(=O)c1cnccn1)C1CCCCC1)C(C)(C)C)C(=O)C(=O)NC1CC1 [TELAPREVIR] |  |  | inactive |  | 72.5 | inactive | 55.7 |  |  |  | 72.5 |  |  | 100

— ChEMBL document CHEMBL4732021, “Repurposing the HCV NS3-4A protease drug boceprevir as COVID-19 therapeutics” (RSC Med Chem, 2021)
